Active and inactive are the calls of the source.
Legend:
[1] = biological target: Epidermal growth factor receptor (Homo sapiens, UniProt P00533); test: Inhibition of EGFR up to 100 uM
Outline: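 Buffer: HEPES-NaOH pH 7.5, Mg2+/Mn2+, vanadate, DTT, PEG20000, 1% DMSO. Incubated 30 °C for 80 min, stopped with 2% H3PO4, washed, and scintillation-counted. IC50 from 10 concentrations in singlicate.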

[2] = biological target: Proto-oncogene tyrosine-protein kinase Src (Homo sapiens, UniProt P12931); test: Inhibition of SRC up to 100 uM
Angiopoietin-1 receptor = Angiopoietin-1 receptor (Homo sapiens, UniProt Q02763); test: Inhibition of TIE2 up to 100 uM
[3] = biological target: Mitogen-activated protein kinase 14 (Homo sapiens) (UniProt Q16539); test: Inhibition of SAPK2a at 10 uM
[4] = biological target: Casein kinase I isoform delta (Rattus norvegicus) (UniProt Q06486); test: Inhibition of rat CK1delta (1-294) at 10 uM
[5] = biological target: MAP kinase-activated protein kinase 3 (Homo sapiens) (UniProt Q16644); test: Inhibition of MAPKAP-K3 at 10 uM
[6] = biological target: Lymphokine-activated killer T-cell-originated protein kinase (Homo sapiens) (UniProt Q96KB5); test: Inhibition of PBK at 10 uM
[7] = biological target: Dual specificity tyrosine-phosphorylation-regulated kinase 3 (Homo sapiens) (UniProt O43781); test: Inhibition of human DYRK3 at 10 uM
[8] = biological target: Homeodomain-interacting protein kinase 2 (Homo sapiens) (UniProt Q9H2X6); test: Inhibition of human HIPK2 at 10 uM
[9] = biological target: MAP kinase-activated protein kinase 5 (Homo sapiens) (UniProt Q8IW41); test: Inhibition of PRAK at 10 uM
[10] = biological target: Calcium/calmodulin-dependent protein kinase kinase 1 (Homo sapiens) (UniProt Q8N5S9); test: Inhibition of human CAMKKalpha at 10 uM
[11] = biological target: Mitogen-activated protein kinase 8 (Homo sapiens) (UniProt P45983); test: Inhibition of JNK1alpha1 at 10 uM
[12] = biological target: Tyrosine-protein kinase CSK (Homo sapiens) (UniProt P41240); test: Inhibition of CSK at 10 uM
[13] = biological target: Tyrosine-protein kinase SYK (Homo sapiens) (UniProt P43405); test: Inhibition of human SYK at 10 uM
[14] = biological target: Mitogen-activated protein kinase 13 (Homo sapiens) (UniProt O15264); test: Inhibition of SAPK4 at 10 uM
[15] = biological target: Ephrin type-A receptor 2 (Homo sapiens) (UniProt P29317); test: Inhibition of human EPHA2 at 10 uM
[16] = biological target: Serine/threonine-protein kinase BRSK2 (Homo sapiens) (UniProt Q8IWQ3); test: Inhibition of human BRSK2 at 10 uM
[17] = Inhibition of CK2 at 10 uM
[18] = biological target: MAP kinase-activated protein kinase 2 (Homo sapiens) (UniProt P49137); test: Inhibition of MAPKAP-K2 (delta 1-45) at 10 uM
[19] = biological target: Serine/threonine-protein kinase Nek7 (Homo sapiens) (UniProt Q8TDX7); test: Inhibition of NEK7 at 10 uM
[20] = biological target: Serine/threonine-protein kinase 3 (Homo sapiens) (UniProt Q13188); test: Inhibition of human MST2 at 10 uM
[21] = biological target: Fibroblast growth factor receptor 1 (Homo sapiens) (UniProt P11362); test: Inhibition of human FGFR1 at 10 uM
[22] = biological target: Ribosomal protein S6 kinase alpha-1 (Rattus norvegicus) (UniProt Q63531); test: Inhibition of rat MAPKAP-K1a at 10 uM
Rattus norvegicus = organism: Rattus norvegicus; test: Inhibition of rat AMPK at 10 uM
[23] = biological target: Proto-oncogene tyrosine-protein kinase LCK (Mus musculus) (UniProt P06240); test: Inhibition of mouse LCK at 10 uM
[24] = biological target: Mitogen-activated protein kinase 10 (Homo sapiens) (UniProt P53779); test: Inhibition of JNK3alpha1 at 10 uM
[25] = biological target: Serine/threonine-protein kinase Nek2 (Homo sapiens) (UniProt P51955); test: Inhibition of NEK2a at 10 uM
[26] = biological target: Serine/threonine-protein kinase TBK1 (Homo sapiens) (UniProt Q9UHD2); test: Inhibition of human TBK1 at 10 uM
[27] = biological target: Serine/threonine-protein kinase pim-1 (Homo sapiens) (UniProt P11309); test: Inhibition of human PIM1 at 10 uM
[28] = biological target: Serine/threonine-protein kinase 26 (Homo sapiens) (UniProt Q9P289); test: Inhibition of human MST4 at 10 uM
[29] = biological target: Serine/threonine-protein kinase PAK 5 (Homo sapiens) (UniProt Q9P286); test: Inhibition of human PAK5 at 10 uM
[30] = biological target: Serine/threonine-protein kinase PAK 6 (Homo sapiens) (UniProt Q9NQU5); test: Inhibition of human PAK6 at 10 uM
[31] = biological target: Protein kinase C alpha type (Homo sapiens) (UniProt P17252); test: Inhibition of PKCalpha at 10 uM
[32] = biological target: Eukaryotic elongation factor 2 kinase (Homo sapiens) (UniProt O00418); test: Inhibition of human EF2K at 10 uM
[33] = biological target: Rho-associated protein kinase 2 (Rattus norvegicus) (UniProt Q62868); test: Inhibition of rat ROCK2 at 10 uM
[34] = biological target: Serine/threonine-protein kinase D1 (Homo sapiens) (UniProt Q15139); test: Inhibition of human PKD1 at 10 uM
[35] = tested on: Ribosomal protein S6 kinase beta-1 (Homo sapiens), P23443 [T412E]; test: Inhibition of S6K1 T412E mutant at 10 uM
[36] = biological target: Protein kinase C zeta type (Homo sapiens) (UniProt Q05513); test: Inhibition of human PKCzeta at 10 uM
[37] = biological target: Serine/threonine-protein kinase Chk1 (Homo sapiens) (UniProt O14757); test: Inhibition of CHK1 at 10 uM
[38] = biological target: Serine/threonine-protein kinase pim-2 (Homo sapiens) (UniProt Q9P1W9); test: Inhibition of PIM2 at 10 uM
[39] = biological target: Inhibitor of nuclear factor kappa-B kinase subunit epsilon (Homo sapiens) (UniProt Q14164); test: Inhibition of human IKKe at 10 uM
[40] = biological target: Homeodomain-interacting protein kinase 3 (Homo sapiens) (UniProt Q9H422); test: Inhibition of human HIPK3 at 10 uM
[41] = biological target: MAP/microtubule affinity-regulating kinase 3 (Homo sapiens) (UniProt P27448); test: Inhibition of human MARK3 at 10 uM
[42] = biological target: Calcium/calmodulin-dependent protein kinase kinase 2 (Homo sapiens) (UniProt Q96RR4); test: Inhibition of human CAMKKbeta at 10 uM
[43] = biological target: Myosin light chain kinase, smooth muscle (Homo sapiens) (UniProt Q15746); test: Inhibition of smMLCK at 10 uM

Measured: inhibition

Chain of Protein kinase C zeta type (Homo sapiens) (Q05513 whole entry): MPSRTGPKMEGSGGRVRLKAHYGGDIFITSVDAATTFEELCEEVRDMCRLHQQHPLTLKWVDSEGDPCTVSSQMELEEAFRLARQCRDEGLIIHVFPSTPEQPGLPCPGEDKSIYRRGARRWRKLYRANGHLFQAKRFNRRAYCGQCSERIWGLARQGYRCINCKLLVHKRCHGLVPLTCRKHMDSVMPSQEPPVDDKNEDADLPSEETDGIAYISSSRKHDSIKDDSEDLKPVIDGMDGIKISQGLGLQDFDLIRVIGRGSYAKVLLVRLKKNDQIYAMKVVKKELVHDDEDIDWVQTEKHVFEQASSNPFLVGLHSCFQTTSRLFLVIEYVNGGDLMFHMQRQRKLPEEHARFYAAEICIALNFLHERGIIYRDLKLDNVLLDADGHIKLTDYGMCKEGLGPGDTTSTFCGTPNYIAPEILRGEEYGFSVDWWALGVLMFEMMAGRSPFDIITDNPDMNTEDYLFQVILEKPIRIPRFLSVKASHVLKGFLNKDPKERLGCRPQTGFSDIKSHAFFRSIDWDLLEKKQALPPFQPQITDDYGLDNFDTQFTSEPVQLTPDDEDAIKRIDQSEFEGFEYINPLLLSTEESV
Chain of Myosin light chain kinase, smooth muscle (Homo sapiens) (Q15746 whole entry): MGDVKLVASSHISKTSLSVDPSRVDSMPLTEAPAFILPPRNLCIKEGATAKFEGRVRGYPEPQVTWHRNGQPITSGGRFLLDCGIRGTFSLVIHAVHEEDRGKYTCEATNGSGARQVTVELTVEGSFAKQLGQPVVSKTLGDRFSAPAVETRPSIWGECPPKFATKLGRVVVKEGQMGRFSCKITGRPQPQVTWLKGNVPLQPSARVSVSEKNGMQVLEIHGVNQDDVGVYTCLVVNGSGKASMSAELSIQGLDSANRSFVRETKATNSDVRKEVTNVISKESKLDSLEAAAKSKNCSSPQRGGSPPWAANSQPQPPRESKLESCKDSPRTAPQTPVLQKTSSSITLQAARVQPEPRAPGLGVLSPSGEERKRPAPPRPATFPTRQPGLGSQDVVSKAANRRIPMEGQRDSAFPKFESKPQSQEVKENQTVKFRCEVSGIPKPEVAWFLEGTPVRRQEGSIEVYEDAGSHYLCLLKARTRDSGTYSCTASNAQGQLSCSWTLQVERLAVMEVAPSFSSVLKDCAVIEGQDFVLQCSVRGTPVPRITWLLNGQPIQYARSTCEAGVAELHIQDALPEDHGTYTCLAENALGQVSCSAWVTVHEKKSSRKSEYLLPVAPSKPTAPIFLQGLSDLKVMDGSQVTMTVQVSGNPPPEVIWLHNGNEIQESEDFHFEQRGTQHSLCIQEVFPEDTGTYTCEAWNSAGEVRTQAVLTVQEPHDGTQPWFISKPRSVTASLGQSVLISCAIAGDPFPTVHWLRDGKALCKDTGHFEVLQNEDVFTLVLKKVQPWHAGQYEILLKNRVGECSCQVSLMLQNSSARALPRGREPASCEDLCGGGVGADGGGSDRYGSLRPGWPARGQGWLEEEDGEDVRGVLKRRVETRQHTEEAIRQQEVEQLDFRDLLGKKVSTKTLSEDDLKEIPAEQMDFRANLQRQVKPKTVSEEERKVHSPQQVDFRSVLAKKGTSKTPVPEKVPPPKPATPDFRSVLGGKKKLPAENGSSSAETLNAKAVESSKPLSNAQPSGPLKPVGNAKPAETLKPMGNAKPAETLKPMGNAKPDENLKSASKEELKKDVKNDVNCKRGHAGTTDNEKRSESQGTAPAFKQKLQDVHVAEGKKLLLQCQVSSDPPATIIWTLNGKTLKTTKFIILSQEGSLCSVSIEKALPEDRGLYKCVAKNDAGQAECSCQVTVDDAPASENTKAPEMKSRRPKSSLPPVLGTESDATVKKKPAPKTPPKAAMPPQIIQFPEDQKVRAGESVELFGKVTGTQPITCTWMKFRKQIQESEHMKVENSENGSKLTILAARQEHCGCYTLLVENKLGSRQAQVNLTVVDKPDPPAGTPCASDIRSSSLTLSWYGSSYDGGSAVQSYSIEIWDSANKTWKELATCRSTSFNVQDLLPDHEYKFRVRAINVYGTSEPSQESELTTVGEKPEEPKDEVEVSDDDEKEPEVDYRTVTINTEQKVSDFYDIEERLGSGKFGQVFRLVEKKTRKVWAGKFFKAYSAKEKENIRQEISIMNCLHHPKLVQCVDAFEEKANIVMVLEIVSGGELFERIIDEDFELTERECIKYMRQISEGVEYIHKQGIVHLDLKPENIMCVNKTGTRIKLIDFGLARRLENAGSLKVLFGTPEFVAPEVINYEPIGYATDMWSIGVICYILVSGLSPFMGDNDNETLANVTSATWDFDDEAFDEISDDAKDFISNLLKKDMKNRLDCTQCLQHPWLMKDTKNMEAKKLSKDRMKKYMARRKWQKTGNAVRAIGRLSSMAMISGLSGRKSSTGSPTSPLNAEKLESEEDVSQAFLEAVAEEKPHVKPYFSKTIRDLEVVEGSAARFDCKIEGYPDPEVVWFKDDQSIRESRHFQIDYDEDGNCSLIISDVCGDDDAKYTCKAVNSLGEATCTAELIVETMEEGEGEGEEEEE
Chain of Serine/threonine-protein kinase pim-2 (Homo sapiens) (Q9P1W9 whole entry, looked up): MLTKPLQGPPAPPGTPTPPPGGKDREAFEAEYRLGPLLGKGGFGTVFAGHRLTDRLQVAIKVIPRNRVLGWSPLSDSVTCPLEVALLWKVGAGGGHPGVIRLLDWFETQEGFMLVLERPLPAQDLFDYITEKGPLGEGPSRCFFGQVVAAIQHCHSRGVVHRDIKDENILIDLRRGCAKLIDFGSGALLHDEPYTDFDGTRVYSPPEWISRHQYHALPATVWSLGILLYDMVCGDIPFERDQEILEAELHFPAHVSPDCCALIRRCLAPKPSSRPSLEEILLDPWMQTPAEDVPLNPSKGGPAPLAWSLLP
Chain of Mitogen-activated protein kinase 13 (Homo sapiens) (O15264 whole entry): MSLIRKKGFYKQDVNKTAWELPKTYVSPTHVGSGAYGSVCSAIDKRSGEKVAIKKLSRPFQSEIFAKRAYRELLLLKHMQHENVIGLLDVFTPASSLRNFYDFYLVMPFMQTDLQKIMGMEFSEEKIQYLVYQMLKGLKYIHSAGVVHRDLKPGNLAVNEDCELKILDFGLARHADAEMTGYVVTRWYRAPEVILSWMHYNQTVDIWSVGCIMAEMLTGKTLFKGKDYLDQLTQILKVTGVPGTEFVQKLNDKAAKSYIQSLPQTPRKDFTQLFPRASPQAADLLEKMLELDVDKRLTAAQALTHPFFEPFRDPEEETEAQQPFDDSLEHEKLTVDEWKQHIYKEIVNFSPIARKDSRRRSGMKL
Chain of MAP/microtubule affinity-regulating kinase 3 (Homo sapiens) (P27448 whole entry, looked up): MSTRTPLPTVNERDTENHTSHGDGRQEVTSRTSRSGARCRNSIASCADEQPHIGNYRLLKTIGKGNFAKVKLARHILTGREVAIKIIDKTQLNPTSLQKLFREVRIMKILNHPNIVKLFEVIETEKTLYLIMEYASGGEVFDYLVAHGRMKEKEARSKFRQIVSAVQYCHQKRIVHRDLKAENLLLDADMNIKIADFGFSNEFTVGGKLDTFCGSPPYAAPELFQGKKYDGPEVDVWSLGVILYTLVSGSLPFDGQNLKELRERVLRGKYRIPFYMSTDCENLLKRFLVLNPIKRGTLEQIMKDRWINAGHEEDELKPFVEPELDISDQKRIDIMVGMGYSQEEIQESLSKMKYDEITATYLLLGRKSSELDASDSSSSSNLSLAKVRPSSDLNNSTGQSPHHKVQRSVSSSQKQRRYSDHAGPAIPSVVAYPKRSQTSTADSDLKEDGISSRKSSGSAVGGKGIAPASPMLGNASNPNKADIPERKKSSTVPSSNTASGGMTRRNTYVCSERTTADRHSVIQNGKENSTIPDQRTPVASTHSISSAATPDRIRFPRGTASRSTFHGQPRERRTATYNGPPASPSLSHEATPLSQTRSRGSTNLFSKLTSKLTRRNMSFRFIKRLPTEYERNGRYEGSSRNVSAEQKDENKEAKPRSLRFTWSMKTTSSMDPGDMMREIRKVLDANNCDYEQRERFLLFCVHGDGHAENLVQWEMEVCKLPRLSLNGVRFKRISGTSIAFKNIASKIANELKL
Chain of Eukaryotic elongation factor 2 kinase (Homo sapiens) (O00418 whole entry): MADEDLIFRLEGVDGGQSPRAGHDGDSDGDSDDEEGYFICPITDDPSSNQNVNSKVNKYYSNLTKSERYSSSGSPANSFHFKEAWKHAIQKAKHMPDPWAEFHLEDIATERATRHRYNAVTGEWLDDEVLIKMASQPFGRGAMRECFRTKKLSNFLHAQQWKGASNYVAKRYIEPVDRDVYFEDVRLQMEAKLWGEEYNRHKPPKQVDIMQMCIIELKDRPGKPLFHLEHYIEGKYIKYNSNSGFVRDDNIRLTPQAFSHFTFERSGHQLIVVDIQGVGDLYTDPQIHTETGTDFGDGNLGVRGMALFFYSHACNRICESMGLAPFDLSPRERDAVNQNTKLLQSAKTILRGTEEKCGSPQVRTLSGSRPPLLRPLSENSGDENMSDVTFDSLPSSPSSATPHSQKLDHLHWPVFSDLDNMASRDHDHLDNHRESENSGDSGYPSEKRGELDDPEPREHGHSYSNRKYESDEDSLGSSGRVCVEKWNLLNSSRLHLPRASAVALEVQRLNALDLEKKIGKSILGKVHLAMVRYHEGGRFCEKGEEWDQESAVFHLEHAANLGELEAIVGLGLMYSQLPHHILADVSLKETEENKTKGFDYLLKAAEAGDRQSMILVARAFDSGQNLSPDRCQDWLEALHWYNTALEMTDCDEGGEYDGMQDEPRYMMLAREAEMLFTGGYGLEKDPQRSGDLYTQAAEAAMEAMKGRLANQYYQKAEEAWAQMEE
Chain of MAP kinase-activated protein kinase 2 (Homo sapiens) (P49137 whole entry, looked up): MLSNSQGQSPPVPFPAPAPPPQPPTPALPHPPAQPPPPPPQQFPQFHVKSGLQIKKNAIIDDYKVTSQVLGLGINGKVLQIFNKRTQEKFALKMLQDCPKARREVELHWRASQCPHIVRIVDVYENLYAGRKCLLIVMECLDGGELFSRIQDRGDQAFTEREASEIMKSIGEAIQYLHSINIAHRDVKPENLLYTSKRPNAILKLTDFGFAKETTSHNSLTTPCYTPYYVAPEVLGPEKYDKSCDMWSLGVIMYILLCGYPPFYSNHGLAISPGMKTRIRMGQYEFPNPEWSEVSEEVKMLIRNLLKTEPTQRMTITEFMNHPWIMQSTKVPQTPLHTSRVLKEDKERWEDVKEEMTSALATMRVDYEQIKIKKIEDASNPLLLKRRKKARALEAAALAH

Nc1ncnc2ncn(CC(=O)c3ccccc3)c12
inactive: [1]

Nc1ncnc2c1ncn2CC(=O)c1ccccc1
inactive: [2] | Angiopoietin-1 receptor

Nc1ncnc2ncn(CC(=O)c3c[nH]c4ccccc34)c12
not listed: [1] | [2] | Angiopoietin-1 receptor
inactive: all other assays above

Reference: ChEMBL document CHEMBL1137681, “Design, synthesis and characterization of N9/N7-substituted 6-aminopurines as VEGF-R and EGF-R inhibitors” (Eur J Med Chem, 2009)
